Assay outcomes (PubChem)
Efflux pump inh – inhibitors of Candida antifungal efflux pumps expressed in yeast. S. cerevisiae Candida pump triplex, Nile Red efflux. inhibition, % at 10 µM. hit rate 0.44% among 330,000. AID 485275;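 active means plate passing quality check with inhibition over a set limit, or well fluorescence over plate mean plus 4 SD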;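 further: Nile Red retained in pooled yeast measured as flow cytometry median fluorescence; 0% = buffer negative control and 100% = Enniatin B positive control; higher means more Nile Red kept so more efflux inhibition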
Pemphigus Ab inh – human desmoglein-3 autoantibody binding inhibition | DSG3-coupled beads, scFv-anti-DSG3-GFP binding, flow cytometry; stronger effect = lower value | hit rate 0.48% among 310,000 | binding (percent of control), % at 10 µM | P32926 | AID 588358;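 active means binding more than 3 SD below its plate's average and above zero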;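 further: hits lower antibody fragment binding to DSG3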
Arrestin-AP2 inh – inhibitors of human beta-arrestin and AP2 interaction; inhibition, % at 10 µM; FITC-arrestin peptide / GST-AP2 beads, flow cytometry; AP2 beta2 appendage carries R879A mutation; hit rate 0.31% among 340,000; AID 504490;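 active means inhibition above a set limit, near 3 SD of compounds lacking own fluorescence, cut at about 54% in these data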;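 further: plate controls were DMSO wells for no effect and 5 µM unlabelled arrestin peptide for full effect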
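System: GST-AP2 R879A glutathione beads; medium: PBS, Tween 20 0.05%, BSA 0.1%; reagent: fluorescein-tagged arrestin peptide at 50 nM final; schedule: pre-incubation 12 min, peptide binding 1 h, room temperature; detection: flow cytometry, FL1 (488/535 nm); read-out: inhibition as reduced fluorescein signal on beads, percent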
Neddylation inh – blocks human cullin neddylation | P61081+Q13564 | TR-FRET cullin neddylation, biochemical | inhibition, % at 25 µM | hit rate 0.58% among 360,000 | AID 651699; in the data active means inhibition above about 36%
Target sequence (P61081 whole entry, looked up): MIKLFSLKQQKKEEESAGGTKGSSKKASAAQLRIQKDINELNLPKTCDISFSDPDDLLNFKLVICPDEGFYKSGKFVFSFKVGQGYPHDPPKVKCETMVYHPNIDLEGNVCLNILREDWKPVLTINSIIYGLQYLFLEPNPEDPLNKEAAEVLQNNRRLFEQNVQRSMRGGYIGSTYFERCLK
Target sequence (Q13564 whole entry, looked up): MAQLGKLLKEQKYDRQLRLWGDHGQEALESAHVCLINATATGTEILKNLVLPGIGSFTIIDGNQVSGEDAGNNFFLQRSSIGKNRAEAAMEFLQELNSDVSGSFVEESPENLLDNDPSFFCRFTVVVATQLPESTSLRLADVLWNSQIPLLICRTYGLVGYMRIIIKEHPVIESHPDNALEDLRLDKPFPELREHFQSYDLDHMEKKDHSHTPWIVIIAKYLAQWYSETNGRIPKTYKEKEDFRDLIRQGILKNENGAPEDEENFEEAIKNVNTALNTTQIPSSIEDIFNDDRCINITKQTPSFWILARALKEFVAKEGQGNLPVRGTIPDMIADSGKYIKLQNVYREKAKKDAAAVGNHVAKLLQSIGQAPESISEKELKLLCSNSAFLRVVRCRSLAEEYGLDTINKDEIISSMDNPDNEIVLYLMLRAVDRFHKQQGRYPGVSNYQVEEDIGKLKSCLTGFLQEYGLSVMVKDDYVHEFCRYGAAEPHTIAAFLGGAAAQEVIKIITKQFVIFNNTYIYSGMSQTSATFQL
Arr-AP2 CP1 – human beta-arrestin and AP2 interaction inhibition, cherry pick | shares compounds with Arrestin-AP2 inh | GST-AP2 beads, FITC arrestin peptide binding, flow cytometry; GST-fused beta2-adaptin appendage, R879A mutant | inhibition, % at 10 µM | hit rate 2% among 1,300 | AID 504908;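 active means inhibition above a set limit, roughly 3 SD of non-fluorescent compound noise, cut at about 38% in these data; inactive means inhibition at or below that limit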;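 further: loss of bead fluorescence from 50 nM FITC arrestin peptide bound to appendage; 0% = negative control wells and 100% = excess unlabelled arrestin peptide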
GST GSH counter – GST-GSH bead binding interference, counter-screen; inhibition, % at 10 µM; hit rate 2% among 1,300; GST-fluorescein binding to GSH beads, fluorescence; AID 588338; shares compounds with Arrestin-AP2 inh;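 active means inhibition above 50%, about 3 SD of the inhibition seen with non-fluorescent compounds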;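 further: fluorescein maleimide labelled GST captured on 4 micron glutathione beads; higher means more loss of bead fluorescence from quenching or blocked binding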
Neddyl conf – confirmation of human cullin neddylation inhibitors. hit rate 13% among 1,800. calls only at 25 µM. AID 652217. TR-FRET cullin neddylation biochemical assay. shares compounds with Neddylation inh; in the data active means inhibition above about 40%;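 further: neddylation substrate is the cullin 1 ring ligase complex with SKP2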
An asterisk follows results filed as active; i = inactive; . = no result shown; + = active, no number. Most compounds without a hit are left out; they make up all but 1.7% or so of the library.

SMILES	Efflux pump inh	Pemphigus Ab inh	Arrestin-AP2 inh	Neddylation inh	others
COc1ccc(C(=O)NN(C)c2nc(C(F)(F)F)nc3ccccc23)cc1	0	110	3	0
Cc1ccc2c(c1)-n1c(nc3cc(Cl)ccc3c1=O)C(Cc1ccccc1)NC2=O (centres undefined)	0	.	.	.
CCCCCCCCCCOC(=O)Cn1c(COc2ccccc2)[n+](C)c2ccccc21	0	98	-14	9
NC(=O)c1cnn2c(-c3ccc(Cl)cc3Cl)ccnc12	0	89	5	.
Cc1noc(C)c1COc1ccccc1C(=O)N(C)CC(=O)Nc1ccc(F)cc1	0	99	32	-3
c1ccc(-c2cnnc(SCc3cn4cccnc4n3)n2)cc1	0	105	60*	-26	Arr-AP2 CP1=-2;GST GSH counter=-1
CCOc1ccc(CN2CCN(Cc3cc4ccccc4o3)CC2CCO)cc1 (centres undefined)	0	115	66*	-1	Arr-AP2 CP1=5;GST GSH counter=3
Cc1nn(CC(=O)N2CCN(C(=O)c3ccco3)CC2)c(C)c1[N+](=O)[O-]	0	86	10	-1
Cc1cc(Br)ccc1SCC(=O)OCC(=O)Nc1ccc2[nH]c(=O)[nH]c2c1	0	102	11	12
C[C@@H]1CN([C@H](C)CO)C(=O)c2cc(Br)cnc2O[C@@H]1CN(C)C(=O)Cc1ccccc1	.	102	.	-5
NC(=O)c1cnn2c(-c3cccc(C(F)(F)F)c3)ccnc12	0	97	68*	48*	Arr-AP2 CP1=-11;GST GSH counter=-4;Neddyl conf=i
CCn1c2ccccc2c2cc(NC(=O)COC(=O)c3ccccc3F)ccc21	0	108	-7	-28
Cc1ccc(-c2nn(-c3ccccc3)cc2C(=O)N2CCN(c3ccccn3)CC2)cc1	0	97	57*	7	Arr-AP2 CP1=13;GST GSH counter=-5
O=C(Nc1ccccc1[N+](=O)[O-])C1COc2ccccc2O1 (centres undefined)	0	96	56*	-41	Arr-AP2 CP1=0;GST GSH counter=-6
Cc1c(C(=O)NCCN2CCOC2=O)oc2c(F)cccc12	0	106	-3	-7
Cc1ccc(OCC(=O)NCCCNC(=O)c2ccncc2)cc1C	0	106	46	-3
CCn1nc(NS(=O)(=O)c2ccccc2)c2cc3cc(C)ccc3nc21	1	.	62*	-8	Arr-AP2 CP1=3;GST GSH counter=2
CC1=CC(c2ccc(Cl)cc2)n2ncnc2N1 (centres undefined)	0	107	-3	39*	Neddyl conf=i
Cc1ccc(C)c(C(=O)OCC(=O)Nc2cccc(S(=O)(=O)NC3=NCCCCC3)c2)c1	0	99	4	7
CCN(CC)S(=O)(=O)c1ccc(O)c(C(=O)OCC(=O)NC23CC4CC(CC(C4)C2)C3)c1	0	95	32	21
N#Cc1c(SCC(=O)Nc2ccccc2)nsc1SCC(=O)Nc1ccccc1	0	67*	109*	8	Arr-AP2 CP1=7;GST GSH counter=-1
CCOC(=O)C1=C(COC(=O)CC(C)c2ccccc2)NC(=O)NC1C (centres undefined)	0	.	-9	6	Arr-AP2 CP1=3;GST GSH counter=3
CCN(CC)CCCN(Cc1cc2cc3c(cc2[nH]c1=O)OCCO3)C(=O)Nc1ccc(F)cc1	0	102	-1	22
C[C@@H]1CN([C@H](C)CO)C(=O)CCCn2nncc2CO[C@@H]1CN(C)C(=O)CCC(F)(F)F	.	110	.	-7
O=c1c(-c2ccccc2)c(O)c2cccc3c2n1CCC3	0	111	-1	45*
SMILES	Efflux pump inh	Pemphigus Ab inh	Arrestin-AP2 inh	Neddylation inh	others
CCCC(C(=O)NCCC(C)C)N(Cc1ccccc1)C(=O)c1snc(C(N)=O)c1N (centres undefined)	0	107	-4	40*	Neddyl conf=i
Cc1c(-c2ccccc2)nc2ccccc2c1C(=O)OCC(=O)Nc1ncc(C(F)(F)F)cc1Cl	0	106	19	-77
Cc1ccc(C)c(NC(=O)CN(C)C(=O)C2COc3ccccc3O2)c1 (centres undefined)	0	104	13	3
O=C(Nc1cc(C(=O)N2CCCC2)ccc1N1CCCC1)c1ccccc1F	0	99	-5	-8
O=C1CCCCC1C1(O)C(=O)Nc2ccccc21 (centres undefined)	.	104	.	6
COc1ccc(N(CC(=O)N2CCN(Cc3ccccc3)CC2)S(C)(=O)=O)cc1Cl	0	99	12	0
O=C1C(=Cc2ccc(Br)o2)C(=O)c2ccccc21	0	94*	35	-8
COc1cccc(/C=C/C(=O)OCC(=O)NCc2ccco2)c1	1	99	4	49*	Neddyl conf=i
COc1cc(C(=O)Nc2cc(Cl)ccc2-n2cncn2)ccc1OC(F)F	0	99	25	-20
Cc1ccc(NC(=O)CSc2nnc(N)s2)cc1S(=O)(=O)N1CCOCC1	0	99	18	-3
COc1ccccc1C(=O)Nc1ccc2c(c1)nc1n2CCN(Cc2ccccc2)C1	0	109	20	54*	Neddyl conf=i
CCOC(=O)c1cc(NC(=O)COC)ccc1O	0	.	.	.
Cc1ccc(N2C(=O)[C@@H]3[C@H](C2=O)C2c4ccccc4C=NN2[C@@H]3C(=O)c2ccc(Cl)cc2)cc1 (some centres undefined)	0	95	6	-267
Cc1ccc(C)c(N2CCN(C3CCCCC3NS(=O)(=O)c3ccccc3)CC2)c1 (centres undefined)	0	.	57*	2	Arr-AP2 CP1=1;GST GSH counter=-15
CCCCN(CCCNC(=O)c1ccc2nc(N3CCOCC3)sc2c1)Cc1ccccc1	0	105	-10	4
O=C(O)c1cc2nc(-c3ccccc3)cc(-c3ccccc3)n2n1	0	94	68*	15	Arr-AP2 CP1=-10;GST GSH counter=1
COc1ccccc1CN1CC(C(=O)NCc2cc(F)ccc2C)CCC1=O (centres undefined)	.	102	-14	-11
CS(=O)(=O)N1CCN=C1SCc1ccc([N+](=O)[O-])cc1	0	89	14	-16
CCOC(=O)Cn1nc(-c2ccccc2)c2cnc3ccc(C)cc3c21	0	93	-4	42*	Neddyl conf=i
CN(Cc1ccccc1F)C(=O)CN1c2cccc3cccc(c23)S1(=O)=O	0	98	13	50*	Neddyl conf=+
O=C(CCC1CCCN(C(=O)c2ccc3cc[nH]c3c2)C1)NCc1ccc(F)c(F)c1 (centres undefined)	0	110	58*	11	Arr-AP2 CP1=9;GST GSH counter=-7
CCOC(=O)N1CCN(C(=O)c2ccc(OC(C)=O)cc2)CC1	0	99	21	5
CCC1CCCCN1S(=O)(=O)c1ccc(NC(=O)C2CCN(C(=O)c3ccco3)CC2)cc1 (centres undefined)	0	108	10	-6
CC(=O)N1CCN(c2ccc(NC(=O)c3ccc(OCc4ccccc4)cc3)cc2)CC1	0	110	100*	44*	Arr-AP2 CP1=-12;GST GSH counter=-8;Neddyl conf=i
Brc1cccc(CNCc2cccs2)c1	0	105	55*	1	Arr-AP2 CP1=-12;GST GSH counter=-8
CCOc1ccc(S(=O)(=O)Nc2ccc(C(=O)NCC3CCCO3)cc2)cc1 (centres undefined)	1	101	56*	-2	Arr-AP2 CP1=21;GST GSH counter=-9
COCCNc1nc2ccccc2nc1NS(=O)(=O)c1ccc(C)cc1C	0	97	105*	38*	Arr-AP2 CP1=-8;GST GSH counter=-8;Neddyl conf=+
